Reference: ChEMBL document CHEMBL1150877, “Total synthesis and biological activities of (+)- and (-)-boscialin and their 1'-epimers” (J Nat Prod, 1998)
≈ marks a conversion by molar mass, not a printed value. Calls of active or inactive are those of the source. The rule behind the calls is not given here.

Assays:
Corynebacterium xerosis = assay: Antimicrobial activity against Corynebacterium xerosis ATCC 373 after 24 hrs by agar diffusion assay; assay type: functional
Procedure, shortened: (§1)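 Overnight cultures were diluted in 0.9% NaCl and mixed into molten casein soymeal peptone agar at a final 5 × 10⁴–10⁵ CFU/mL, which was layered onto agar plates. Test substances (100 µL of 1 mg/mL in H2O) were placed in 1 cm wells. Plates were incubated at 37 °C for 24 h, and inhibition zone diameters were measured.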

[1] = system: Corynebacterium minutissimum; assay: Antimicrobial activity against Corynebacterium minutissium ATCC 23348 after 24 hrs by agar diffusion assay; assay type: functional; procedure, shortened: as §1
Trypanosoma cruzi = assay: Antitrypanosomal activity against Trypanosoma cruzi MHOM/Br/OO/Y trypomastigotes up to 100 ug/ml after 5 days
Staphylococcus aureus = assay: Antimicrobial activity against Staphylococcus aureus ATCC 9144 after 24 hrs by agar diffusion assay; assay type: functional; procedure, shortened: as §1
[2] = system: Trypanosoma brucei rhodesiense; assay: Antitrypanosomal activity against blood stream form of Trypanosoma brucei rhodesiense STIB 900 at 100 ug/ml; assay type: functional, organism-based
Escherichia coli = assay: Antimicrobial activity against Escherichia coli NCTC 8196 after 24 hrs by agar diffusion assay; assay type: functional; procedure, shortened: as §1
Leishmania donovani = assay: Antileishmanial activity against Leishmania donovani MHOM/ET/67/L82 infected in mouse peritoneal macrophages after 5 days
HT-29 = assay: (§2) Cytotoxicity against human HT-29 cells; assay type: cell-based; details: Homo sapiens, HT-29
Procedure, shortened: (§3)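 HT-29 cells were seeded at 5000 cells/100 µL in MEM with 10% heat-inactivated FCS at 37 °C and 5% CO2. They were exposed for 72 h to threefold dilutions starting at […], with 1% DMSO final. MIC was read microscopically, and IC50 came from Alamar Blue fluorescence after 2 h by linear interpolation.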

[3] = as §2; assay type: cell-based; details: human, HT-29 cells; read-out: MIC; procedure, shortened: as §3
[4] = Selectivity index, ratio of IC50 for human HT29 cells to IC50 for Trypanosoma brucei rhodesiense STIB 900; assay type: toxicity, cell-based, HT-29; details: HT29 cells versus Trypanosoma brucei rhodesiense STIB 900, read-out: Ratio IC50
Procedure, shortened: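 The index was calculated as the HT-29 IC50 divided by the T. b. rhodesiense IC50. Both IC50s came from 72 h exposures read by Alamar Blue fluorescence, with linear interpolation.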

[5] = system: Staphylococcus epidermidis; assay: Antimicrobial activity against Staphylococcus epidermis ATCC 12228 after 24 hrs by agar diffusion assay; assay type: functional; procedure, shortened: as §1
Candida albicans = assay: Antimicrobial activity against Candida albicans ATCC 10231 after 24 hrs by agar diffusion assay; assay type: functional; procedure, shortened: as §1
[6] = system: Trypanosoma brucei rhodesiense; assay: Antitrypanosomal activity against blood stream form of Trypanosoma brucei rhodesiense STIB 900; assay type: functional, organism-based
Procedure, shortened: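 Bloodstream-form trypanosomes at 200 cells/100 µL were exposed for 72 h to threefold dilutions starting at 100 µg/mL, with 1% DMSO final. MIC was read microscopically as the lowest concentration with no normally shaped or motile cells. For IC50, Alamar Blue was added for a further 2 h, fluorescence was measured, and values were obtained by linear interpolation.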

SMILES | IC50 [6] [µg/mL] | MIC [6] [µg/mL] | IC50 (Leishmania donovani; 5 d) [µg/mL] | IC50 [2] [µg/mL] | MIC [2] [µg/mL] | inhibition zone (IZ) (Corynebacterium xerosis) [mm] | inhibition zone (IZ) [1] [mm] | Activity (Trypanosoma cruzi) | inhibition zone (IZ) (Staphylococcus aureus) [mm] | Activity [2] | inhibition zone (IZ) (Escherichia coli) [mm] | Activity (Leishmania donovani) | IC50 (HT-29) [µg/mL] | MCC [3] [µg/mL] | selectivity ratio [4] | inhibition zone (IZ) [5] [mm] | inhibition zone (IZ) (Candida albicans) [mm]
CC(=O)/C=C/[C@]1(O)[C@@H](C)C[C@@H](O)CC1(C)C | 31 (≈ 137 µM) | 100 (≈ 442 µM) | – | – | – | 13 | 18 | inactive | 10.5 | inactive | 2 | inactive | 8.1 (≈ 35.8 µM) | 56 | 0.3 | 8 | 4.5
CC(=O)/C=C/[C@@]1(O)[C@@H](C)C[C@@H](O)CC1(C)C | 18 (≈ 79.5 µM) | 100 (≈ 442 µM) | 77 (≈ 340 µM) | – | – | 3 | 5 | inactive | 3 | inactive | 1 | – | 17 (≈ 75.1 µM) | > 100 | 1 | 0 | 5
Nc1nc(N)nc(Nc2ccc([As]3SCC(CO)S3)cc2)n1 (stereo not drawn) [MELARSOPROL] | 0.0004 | 0.011 | – | – | – | – | – | – | – | – | – | – | 3.6 | 11 | 9000 | – | –

More lines, main results first:

IC50 [6] [µg/mL] | MIC [6] [µg/mL] | IC50 (Leishmania donovani; 5 d) [µg/mL] | IC50 [2] [µg/mL] | MIC [2] [µg/mL] | SMILES | inhibition zone (IZ) (Corynebacterium xerosis) [mm] | inhibition zone (IZ) [1] [mm] | Activity (Trypanosoma cruzi) | inhibition zone (IZ) (Staphylococcus aureus) [mm] | Activity [2] | inhibition zone (IZ) (Escherichia coli) [mm] | Activity (Leishmania donovani) | IC50 (HT-29) [µg/mL] | MCC [3] [µg/mL] | selectivity ratio [4] | inhibition zone (IZ) [5] [mm] | inhibition zone (IZ) (Candida albicans) [mm]
1.9 (≈ 8.4 µM) | 11 (≈ 48.6 µM) | – | 1.9 (≈ 8.4 µM) | 11 (≈ 48.6 µM) | CC(=O)/C=C/[C@@]1(O)[C@H](C)C[C@H](O)CC1(C)C [BOSCIALIN] | 2 | 9.5 | inactive | 2.5 | – | 1 | inactive | 43 (≈ 190 µM) | > 100 | 23 | 0 | 4
0.9 (≈ 3.98 µM) | 3.7 (≈ 16.3 µM) | – | 0.9 (≈ 3.98 µM) | 3.7 (≈ 16.3 µM) | CC(=O)/C=C/[C@]1(O)[C@H](C)C[C@H](O)CC1(C)C [EPIBOSCIALIN] | 12 | 20 | inactive | 10 | – | 1.5 | inactive | 8.5 (≈ 37.6 µM) | 56 | 9.4 | 8 | 15.5
